For the assay, the target named is NADPH oxidase 1 (Homo sapiens) (UniProt Q9Y5S8). The assay is described as follows: cellular NOX1 ROS production inhibition – luminescence, HT29 cells, confirmation (AID 2541). As to conditions: luminol ROS chemiluminescence, 1 h, at 3.3 µM, active compounds read high. The gist of the method:
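Assay system: HT29 colon epithelial cell line with endogenous NOX1. Also added: luminol plus HRP. Doses: one dose of 3.3 µM. Incubation: 1 h compound pre-incubation before luminol/HRP addition. Technique: luminol chemiluminescence of intracellular ROS. Measure: percent inhibition of ROS luminescence signal. Replicates: triplicate wells per compound.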

SMILES strings stand for the structures. The source made the active and inactive calls.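 The calls were made as follows: active = inhibition of at least 50%; inactive = inhibition below 50%.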

Chain of NADPH oxidase 1 (Homo sapiens) (Q9Y5S8 whole entry, looked up): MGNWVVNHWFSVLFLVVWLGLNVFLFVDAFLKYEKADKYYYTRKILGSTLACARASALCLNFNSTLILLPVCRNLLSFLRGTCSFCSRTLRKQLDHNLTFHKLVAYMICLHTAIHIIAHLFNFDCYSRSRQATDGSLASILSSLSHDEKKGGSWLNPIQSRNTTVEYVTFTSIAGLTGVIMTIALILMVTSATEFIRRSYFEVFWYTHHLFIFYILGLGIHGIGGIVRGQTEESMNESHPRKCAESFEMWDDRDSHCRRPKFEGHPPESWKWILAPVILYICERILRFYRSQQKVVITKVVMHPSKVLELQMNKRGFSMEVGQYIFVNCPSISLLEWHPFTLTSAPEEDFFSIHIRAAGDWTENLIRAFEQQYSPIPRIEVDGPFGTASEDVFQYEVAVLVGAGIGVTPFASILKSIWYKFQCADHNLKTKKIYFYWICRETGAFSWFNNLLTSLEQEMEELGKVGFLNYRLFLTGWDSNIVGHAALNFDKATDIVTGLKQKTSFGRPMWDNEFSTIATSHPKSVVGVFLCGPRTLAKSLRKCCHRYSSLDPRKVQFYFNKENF

In the case of `Cc1cc(C(=O)NNc2cc(Cl)ccc2Cl)no1`, the inhibition is 108%.

With `COc1ccc2c(c1)CCCN2Cc1c[nH]c2ccccc12`, the inhibition is 26.5% (inactive).

With `Cc1ccc(SC#N)c(N)n1`, the inhibition is 63.2%.

Turning to `O=C(Nc1ccc(N2CCCCC2)cc1)Nc1ccccc1OC(F)(F)F`, the inhibition was 73.9%.

Consider `O=c1[nH]nc(N2CCSCC2)[nH]1`, for which the inhibition is 96.6%.

For `O=C(Oc1ccccc1N1CCCCC1)c1ccco1`, the inhibition was 95%.

For `CCOC(=O)C1=C(Nc2ccc(OC(C)=O)cc2)C(=O)N(C(C)(C)C)C1`, the inhibition was 72.9%.

On to `O=[N+]([O-])c1cc(C(F)(F)F)ccc1Oc1ccc(-c2nnco2)cc1`, for which the inhibition is 58.8%.

As for `CC(C)(C)c1csc(NNC(=O)c2ccc(Cl)cc2)n1`, the inhibition was 81.8%.

For `COc1ccc(Cl)cc1NC(=O)Nc1ccc(N(C)C)cc1`, the inhibition was 88.8%.

For the compound `CC1(C)CC(Nc2ccc(Nc3ccccc3)cc2)CC(C)(C)N1`, the inhibition is 61.5%.

Regarding `COC(=O)C1=C(Nc2ccc(O)cc2)CSC1`, the inhibition was 63.7%.

For `O=C1c2ccccc2C(=O)N1CNc1ccc(N2CCOCC2)cc1`, the inhibition is 11.1% (inactive).

Turning to `CCOc1ccccc1Nc1n[nH]c(=S)s1`, the inhibition was 81.5%.

With `Nc1nc(NCc2ccccc2OC(F)(F)F)n[nH]1`, the inhibition was 78.4%.

As to `CCN(CC)c1ccc(N=C2C=CC(=O)c3ccccc32)c(C)c1`, the inhibition was 23.7% (inactive).

For the compound `Cc1cc(C)cc(NC(=O)Nc2ccc(N3CCCCC3)cc2)c1`, the inhibition is 74.4%.

On to `CSC1=NS(=O)(=O)c2c(C)nn(C)c2S1`, for which the inhibition is 33.3% (inactive).

In the case of `CCC(=O)N1c2cc(Cl)ccc2-n2c(nn(C(=O)CC)c2=O)N1C(=O)CC`, the inhibition was 81.7%.

For the compound `O=C(O)/C(=N/Nc1ccccc1O)c1ccccc1`, the inhibition is 62.5%.

In the case of `O=C1C=CC(=O)N1CCc1ccccc1`, the inhibition is 11.1% (inactive).

Regarding `Cc1ccc(NCN2C(=O)c3ccc([N+](=O)[O-])cc3C2=O)cc1`, the inhibition was 17.8% (inactive).

With `CCS(=O)(=O)c1ccc(O)c(NC(=O)c2ccccc2C(=O)O)c1`, the inhibition was -41.4% (inactive).

Consider `Cc1cc(Cl)ccc1NC(=S)NNC(=S)Nc1ccc(F)cc1`, for which the inhibition was 89%.

Turning to `O=C(Oc1ccccc1N1CCCCC1)c1sc2ccccc2c1Cl`, the inhibition was 84.3%.

Regarding `Nc1nc(Nc2ccccc2)n[nH]1`, the inhibition is 73.6%.

As to `O=C(NNc1c([N+](=O)[O-])cc(C(F)(F)F)cc1[N+](=O)[O-])c1ccco1`, the inhibition is 92.8%.

On to `CC1=CC(=O)C(CCC2=CC(=O)C(C)=CC2=O)=CC1=O`, for which the inhibition was 10.4% (inactive).

On to `Cc1cc(S(=O)(=O)NNc2ncnc3cc(C(C)(C)C)sc23)c(C)cc1Cl`, for which the inhibition was 71%.

In the case of `Cc1cc(Br)c(NC(=S)NNc2ccccc2)c(Br)c1`, the inhibition is 76.9%.

For the compound `Cc1oc(-c2ccc(Cl)cc2)cc1C(=O)O/N=C(\N)Cc1nc2cccnc2n1C1CC1`, the inhibition was -17.1% (inactive).

For `CCC(=O)Nc1ccc2c(c1)N(CC)C(C)(C)CC2C` (stereo unspecified), the inhibition was 65.4%.

`c1ccc2c(c1)Nc1nc3ccccc3nc1N2`: the inhibition is 79.7%.

Turning to `CN(NC=C(C#N)C#N)c1ccccc1[N+](=O)[O-]`, the inhibition was 100%.

On to `Cc1noc(C)c1C(=O)Nc1ccc(N2CCOCC2)nc1N1CCOCC1`, for which the inhibition is 97.5%.

Consider `COc1cccc(NC(=S)NNc2ccc([N+](=O)[O-])cc2)c1`, for which the inhibition was 89.2%.

For `COc1cccc(NC(=S)NNC(=S)NC2CC3CCC2C3)c1` (stereo unspecified), the inhibition was 78.9%.

As to `COc1cccc(C(=O)CSc2nsc(SCC(=O)c3cccc(OC)c3)c2C#N)c1`, the inhibition was 44.1% (inactive).

For `CCC(CO)Nc1nc2c([nH]1)c(=O)n(C)c(=O)n2C` (stereo unspecified), the inhibition was -32.2% (inactive).

As for `COCCCNC(=S)NNC(=S)Nc1ccccc1`, the inhibition is 70.1%.

As to `c1ccc2c(c1)NC(c1ccc3c(c1)OCO3)O2` (stereo unspecified), the inhibition is -39.8% (inactive).

In the case of `COc1ccc(N(C)CC(=O)O)c(C(=O)O)c1`, the inhibition was 75%.

Consider `NS(=O)(=O)c1ccc(NNC(=O)c2c(F)cccc2Cl)cc1`, for which the inhibition was 74.3%.

Regarding `O=C(Nc1ccc(Cl)cc1)Oc1ccccc1N1CCSCC1`, the inhibition was 56.4%.

With `CCOC(=O)c1nsc(/C(C)=N/Nc2ccccc2)c1N`, the inhibition was 16% (inactive).

For the compound `S=c1[nH]cc(-c2ccc(Br)cc2)[nH]1`, the inhibition was 70.8%.

Take `S=C(NNc1nccc(-c2cccnc2)n1)Nc1ccccc1`: the inhibition is 88.4%.

For `CCN(CC)c1ccc(NC(=O)C2CCCCC2)c(N(CC)CC)n1`, the inhibition is 37% (inactive).

For the compound `Cc1nc(C(F)(F)F)c(C(=O)NNc2ncc(C(F)(F)F)cc2Cl)s1`, the inhibition was 101%.

As for `O=C(Oc1ccccc1N1CCOCC1)c1cccs1`, the inhibition is 87.8%.

Consider `CC(C)(C)c1cc2nc(C(F)(F)F)cc(NNC(=O)Nc3ccc(OC(F)(F)F)cc3)n2n1`, for which the inhibition is 11.4% (inactive).

As for `O=C(Oc1ccccc1N1CCOCC1)c1cccnc1Oc1ccccc1`, the inhibition was 71.9%.

On to `COC(=O)c1sccc1-c1ccc(CN2CCCc3cc(OC)ccc32)o1`, for which the inhibition is 74.1%.

In the case of `COc1ccccc1NNC(=O)c1cc(C(C)(C)C)nn1Cc1ccccc1`, the inhibition was 92.4%.

As to `ON/C=N/c1nnc(C(F)(F)F)s1`, the inhibition was 63.1%.

On to `O=C1C=C(I)C(=O)C=C1I`, for which the inhibition is 60.4%.

Turning to `CCn1c(-c2cc(-c3ccccc3)sc2N)n[nH]c1=S`, the inhibition is -5.1% (inactive).

Take `CN(C)c1ccc(NC(=O)Nc2ccc(OCc3ccccc3)cc2)cc1`: the inhibition was 90.2%.

Consider `COc1ccc(C(=O)NNc2c([N+](=O)[O-])cc(C(F)(F)F)cc2[N+](=O)[O-])cc1`, for which the inhibition is 88.1%.

Consider `O=c1[nH][nH]c2cccc(F)c12`, for which the inhibition is 9.8% (inactive).

Consider `Nc1nc2[nH]c(=S)[nH]c2c(=O)[nH]1`, for which the inhibition is 29.6% (inactive).

`CC(=O)/C(C=Nc1cc(C)c(O)c(Cl)c1)=C(\C)O`: the inhibition is -27.6% (inactive).

As to `COc1ccc(OC(=O)c2ccc3ncccc3c2)cc1`, the inhibition is 51.6%.

Regarding `COc1ccc(OC)c(S(=O)(=O)c2ccc([N+](=O)[O-])cc2Cl)c1`, the inhibition is 43.9% (inactive).

As for `O=C(Nc1ccc(Cl)cc1Cl)c1cc([N+](=O)[O-])cc2c1-c1ccc([N+](=O)[O-])cc1C2=O`, the inhibition is -22.8% (inactive).

`CC(=O)Oc1ccc(OC(C)=O)c2c1[C@@H]1C=C[C@H]2CC1`: the inhibition was 75.9%.

Take `O=C(Oc1cccc2[nH]ccc12)c1ccc(C(F)(F)F)cc1`: the inhibition is 30.4% (inactive).

Take `O=S(=O)(Nc1ccc(N2CCCCC2)cc1)c1ccccc1`: the inhibition is 85.4%.

`CCC1=Nc2cccc3cccc(c23)N1`: the inhibition is 14% (inactive).

For the compound `N#Cc1c(N)sc2c1CCc1ccccc1-2`, the inhibition was 103%.

As for `Cc1ccccc1C(=O)Oc1ccc(-c2csnn2)cc1`, the inhibition is 54.9%.

Consider `COc1cc2ncnc(NNS(=O)(=O)c3cc(C)c(Cl)cc3C)c2cc1OC`, for which the inhibition was 93%.

For `O=c1c(Cl)c2oc3ccccc3nc-2c2ccccc12`, the inhibition is 56.3%.

For `Cn1ncc(C(=O)NC(=O)Nc2ccc(F)cc2)c1[N+](=O)[O-]`, the inhibition is 6.3% (inactive).

With `O=c1c2c(-c3ccc([N+](=O)[O-])cc3)onc2n(-c2ccccc2)c(=O)n1-c1ccccc1`, the inhibition is 29% (inactive).

Consider `COc1cc2ncnc(NNC(=O)c3cccs3)c2cc1OC`, for which the inhibition is 70.5%.

As to `FC(F)(F)c1ccc2c(c1)Nc1ccccc1S2`, the inhibition was 86.9%.

For `COc1cc(-c2nc(-c3ccccc3)c(-c3ccccc3)[nH]2)ccc1O`, the inhibition was 84.1%.

Regarding `CN(C)c1ccc(/C=N/Nc2c(Cl)cncc2Cl)cc1`, the inhibition was 73.6%.

Take `Cn1cnc(S(=O)(=O)Nc2ccc(N3CCCCC3)cc2)c1`: the inhibition is 77.2%.

Regarding `CC1CN(c2ccc(NC(=S)NN)cc2)CC(C)O1` (stereo unspecified), the inhibition was 59.5%.

For the compound `Nc1nc(NCc2c(Cl)cccc2Oc2ccccc2)n[nH]1`, the inhibition is 74.1%.

Turning to `O=c1[nH]c2ccsc2c(=O)n1CCO`, the inhibition is 95.7%.

As to `CN(C)c1ccc(NC(=O)Nc2cccs2)cc1`, the inhibition is 48.3% (inactive).

`CC(C)C(=O)NNc1nc2c(c(=O)n(C)c(=O)n2C)n1Cc1ccc(Cl)cc1`: the inhibition was 76.1%.

Regarding `Cn1nc(-c2ccccc2)c(O)c(N=Nc2ccccc2)c1=O`, the inhibition is 88.9%.

Turning to `Cc1csc2ncnc(NNS(=O)(=O)c3cc(C(F)(F)F)cc(C(F)(F)F)c3)c12`, the inhibition is 81.6%.

For `CC(=O)c1ccc(NCN2C(=O)/C(=C\N(C)C)NC2=S)cc1`, the inhibition was 59.2%.

Turning to `Nc1nc(NCc2ccccn2)n[nH]1`, the inhibition is 78.6%.

Consider `O=C(NNc1c([N+](=O)[O-])cc(C(F)(F)F)cc1[N+](=O)[O-])c1ccccc1-n1cccc1`, for which the inhibition is 78%.

With `CCN(CC)c1ccc(NC(=O)c2c(F)cccc2F)c(N(CC)CC)n1`, the inhibition is 37.1% (inactive).

As for `CCOC(=O)C(=CNNc1ccnc2cc(Cl)ccc12)C(=O)OCC`, the inhibition was 87.5%.

`O=[N+]([O-])c1cc(C(F)(F)F)cc([N+](=O)[O-])c1Sc1ncc2ccccn12`: the inhibition was -0.1% (inactive).

For the compound `CC[n+]1c(C)csc1Nc1ccc(N2CC(C)OC(C)C2)cc1` (stereo unspecified), the inhibition was 89.3%.

In the case of `O=C(N/N=C/c1ccc(O)cc1)N/N=C/c1ccc(O)cc1`, the inhibition was 76.7%.

As for `Cc1cc(S(=O)(=O)NNc2ncnc3c2cnn3C)c(C)cc1Cl`, the inhibition is 102%.

For orientation: inhibition means the drop in the measured response relative to a control, in per cent.

These data come from PubChem BioAssay AID2541 (The Scripps Research Institute Molecular Screening Center, 2010).
